Source: PubChem
KCNK3 inh = human KCNK3 channel inhibition, primary screen; B-score at 10 µM; AID 602410; CHO-KCNK3 thallium flux, FluxOR fluorescence; stronger effect = lower value; 340,000 compounds, 0.84% hits; O14649;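 active means B-score under library mean minus 4 SD, starting fluorescence ratio at most library mean plus 5 SD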;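 further: more negative B-score means stronger inhibition of thallium flux through KCNK3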
Target sequence (O14649 whole entry, looked up): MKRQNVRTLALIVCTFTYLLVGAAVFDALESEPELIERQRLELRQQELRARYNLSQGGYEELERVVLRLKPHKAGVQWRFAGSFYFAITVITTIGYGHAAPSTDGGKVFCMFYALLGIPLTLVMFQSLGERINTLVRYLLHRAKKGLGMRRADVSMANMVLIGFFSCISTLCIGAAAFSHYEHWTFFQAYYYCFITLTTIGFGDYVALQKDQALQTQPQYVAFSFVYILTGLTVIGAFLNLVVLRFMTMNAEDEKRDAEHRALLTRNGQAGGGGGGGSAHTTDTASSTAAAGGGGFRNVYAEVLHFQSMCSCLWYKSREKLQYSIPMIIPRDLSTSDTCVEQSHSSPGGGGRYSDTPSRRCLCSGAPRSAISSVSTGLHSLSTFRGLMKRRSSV
KCNQ1 pot = potentiates or activates the human KCNQ1 potassium channel; P51787; CHO-K1 KCNQ1, thallium flux FluxOR fluorescence; stronger effect = higher value; B-score at 10 µM; 310,000 compounds, 0.35% hits;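 active means fluorescence ratio B-score, a plate-corrected score, at least three library SD, with initial intensity B-score within 5 SD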
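System: CHO-K1 cells stably expressing KCNQ1 / Medium: assay buffer for compound exposure, DMSO matched across wells / Reagent: thallium- and potassium-containing depolarizing buffer / Compound: one concentration, matched DMSO / Incubation: 20 min compound pretreatment at room temperature / Measured by: kinetic FluxOR fluorescence, 10 s baseline plus 110 s post-stimulus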
hERG protect = compounds protecting human hERG from proarrhythmic drug block; Q12809; activation (rescue from dofetilide block), less the hit threshold, % at 10 µM; CHO-hERG, FluxOR thallium flux, dofetilide IC70 present; 310,000 compounds, 0.51% hits;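 active means activation above the mean of controls blocked by dofetilide plus 5 SD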;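 further: thallium influx through hERG after potassium depolarization seen as dye fluorescence rise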
Kir21 inh = inhibitors of mouse Kir2.1 inward-rectifier potassium channel. HEK293-Kir2.1, FluxOR thallium flux fluorescence; stronger effect = lower value. AID 1672. B-score at 10 µM. P35561. 310,000 compounds, 0.85% hits;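 active means fluorescence ratio B-score at or below minus 3 SD of library scores, with starting-brightness B-score within 2 SD, cut at about -4.2 in these data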;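 further: channel flux triggered by added potassium and thallium sulfate stimulus; B-score of peak minus minimum fluorescence over baseline after thallium stimulus; more negative B-score means stronger Kir2.1 block with less thallium influx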
KCNK9 block = blocks the human KCNK9 two-pore domain potassium channel | Q9NPC2 | HEK293 KCNK9, FluxOR thallium flux fluorescence; stronger effect = lower value | B-score at 10 µM | 310,000 compounds, 1.2% hits | AID 488922;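 active means ratio B-score over 3 SD below the library mean, with starting fluorescence within 5 SD of its mean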;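 further: negative B-score means less thallium flux so channel inhibition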
KCNQ1 inh = blocks the human KCNQ1 potassium channel. AID 2642. CHO-K1 KCNQ1, FluxOR thallium flux fluorescence; stronger effect = higher value. 310,000 compounds, 1.3% hits. B-score at 10 µM;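 active means compounds whose thallium flux B-score, printed positive for inhibition, exceeds three library SD while starting fluorescence stays within three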;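 further: channel opened by potassium depolarization with thallium stimulus after 20 min compound exposure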
KCNK9 inh conf = confirmation of human KCNK9 potassium channel inhibitors; AID 492992; 4,900 compounds, 43% hits; shares compounds with KCNK9 block; HEK293 KCNK9 cells, FluxOR thallium flux fluorescence; inhibition, % at 10 µM;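 active means thallium signal inhibited by more than 5 SD of the compound-free buffer control wells, on both duplicate plates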;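 further: 0% = assay buffer control wells without compound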
Kir21 sel = selectivity of KCNK9 modulators against mouse Kir2.1; shares compounds with KCNK9 block; Kir2.1 cells, FluxOR thallium flux fluorescence; inhibition, % at 10 µM; 4,900 compounds, 4% hits; AID 492993;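 active means thallium signal drop more than 5 SD beyond the mean of the no-compound control wells, seen in both duplicate plates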;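 further: signal is fluorescence rise after thallium addition divided by baseline fluorescence; plate controls were assay buffer only for no effect and full block by chlorpromazine control for full effect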
KCNK9 uninduced = non-induced cell nonspecific activity of KCNK9 modulators | 4,900 compounds, 40% hits | AID 492997 | non-induced KCNK9-HEK293, FluxOR thallium flux | shares compounds with KCNK9 block | inhibition, % at 10 µM;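 active means thallium signal drop beyond 5 SD of the untreated control mean, on both duplicate plates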;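 further: plate controls were buffer only IC0 wells for no effect and SID17386958 at its maximal inhibitory level for full effect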
The depositor's hits bear a star; i = inactive; nt = no result given. Compounds with a hit are over-represented: about 3.8% of the library has one in this group of screens.

SMILES	KCNK3 inh	KCNQ1 pot	hERG protect	Kir21 inh	KCNK9 block	KCNQ1 inh	KCNK9 inh conf	Kir21 sel	KCNK9 uninduced
Cc1cc(NS(=O)(=O)c2ccc(NC(=O)c3oc4ccccc4c3C)cc2)no1	i	i	-18	0.23	i	i	nt	nt	nt
Cc1cc(OCC(=O)Nc2cccnc2)c2c(C)cc(=O)oc2c1	i	i	-11	-1.6	i	i	nt	nt	nt
CCc1ccccc1N(CC(=O)NCc1ccc(OC)cc1)C(=O)CCC(=O)Nc1ccccn1	i	i	-10	-0.41	i	i	nt	nt	nt
O=C(OCc1ccc([N+](=O)[O-])cc1)c1ccc(N2CCCC2)c([N+](=O)[O-])c1	i	i	-8	0.62	i	i	nt	nt	nt
C=CCNC1=C(Cl)C(=O)c2ccccc2C1=O	i	i	-4	0.16	i	i	nt	nt	nt
Cc1cccc(OCc2nnc(SCC(=O)Nc3cccc(C(=O)N4CCOCC4)c3)n2C)c1C	i	i	-8	-0.78	i	i	nt	nt	nt
CCOc1ccccc1C(=O)NN1C(=O)C2CCCCC2C1=O (configuration not stated)	i	i	-4	-0.08	i	i	nt	nt	nt
C=CCN1C(=O)C(Cc2ccc(C)cc2)S/C1=N/N=C/c1ccco1 (configuration not stated)	i	i	-1	0.58	i	i	nt	nt	nt
COc1ccccc1N1CCN(C(=O)c2oc3cc(C)cc(C)c3c2C)CC1	i	i	-13	1.7	i	i	i	i	i
Cc1ccc(S(=O)(=O)N2CCC(C(=O)Nc3ncccc3O)CC2)cc1	i	nt	nt	nt	nt	nt	nt	nt	nt
CCOc1ccccc1Oc1cn[nH]c1-c1ccc(O)cc1O	i	i	-11	-1.8	-10*	i	32%*	i	i
O=C(C/C=N/OCc1ccccc1F)c1cnc(-c2ccc(Cl)cc2)s1	i	i	-8	0.04	i	i	i	i	i
N/C(Cc1ccc(Cl)cc1)=N\OC(=O)c1ccc2ccccc2c1	i	i	-2	1.8	i	i	nt	nt	nt
CCN1CCN(CCOCCOc2ccccc2)CC1	i	i	-4	1.1	i	i	nt	nt	nt
COc1ccc(N(C(=O)c2ccco2)C(C(=O)NC2CCCC2)c2cccnc2)c(OC)c1 (configuration not stated)	i	i	-4	1.2	i	i	nt	nt	nt
Cc1cc(Cl)ccc1C(=O)C1CCCN(C(=O)c2ccsc2)C1 (configuration not stated)	i	i	-8	-3.5	i	i	i	i	i
C=CCOc1cccc(C(=O)N2CCCC(Nc3ccc4c(c3)OCCO4)C2)c1 (configuration not stated)	i	i	-9	0.19	i	i	i	i	i
C[C@H](NC(=O)c1nc[nH]c1C(=O)N[C@@H](CCCCNC(=O)OC(C)(C)C)C(=O)OC(C)(C)C)c1ccccc1	i	i	-9	-0.23	-11*	i	i	i	29%*
Cc1ccccc1-n1nc(C)c2cc(C(=O)N3CCOCC3)sc21	i	i	-11	-0.85	i	i	nt	nt	nt
O=[N+]([O-])c1ccccc1-c1nc(-c2ccc(Br)o2)no1	i	i	-8	-2.2	i	i	nt	nt	nt
COc1ccc(CN2CCNC(=O)C2CC(=O)NCCSc2nccn2C)c(OC)c1 (configuration not stated)	i	i	-12	-0.03	i	i	nt	nt	nt
Cc1ccc(SCCNC(=S)Nc2cc(C)ccc2C)cc1	i	i	-11	-2.2	i	i	nt	nt	nt
COc1ccc(C(=O)NCC(=O)NCC(=O)OCc2ccc(Cl)cc2)cc1	i	i	-4	-0.79	i	i	nt	nt	nt
CN(C)c1ccc(C2C3CCCc4ccccc4C3=NN2C)cc1 (configuration not stated)	i	i	-10	-0.4	i	i	i	i	i
CCN(CC)C(=O)C(Sc1nnnn1-c1ccc(O)cc1)c1ccccc1 (configuration not stated)	i	i	-9	0.41	i	i	nt	nt	nt
SMILES	KCNK3 inh	KCNQ1 pot	hERG protect	Kir21 inh	KCNK9 block	KCNQ1 inh	KCNK9 inh conf	Kir21 sel	KCNK9 uninduced
CCOc1ccccc1-n1c(SCC(=O)Nc2nccs2)nnc1-c1ccoc1C	i	i	-11	0.53	-8.7*	i	47%*	i	26%*
COc1ccc(Nc2nc(N)nc(C(F)(F)F)n2)c(OC)c1	i	i	-4	1.3	i	i	nt	nt	nt
CCOC(=O)CC1=C(C(=O)OCC)C(c2ccncc2)C(C#N)=C(N)O1 (configuration not stated)	i	nt	nt	nt	nt	nt	nt	nt	nt
O=C(CSc1nc(CCC2CCCC2)nc2ccccc12)NCc1ccc2c(c1)OCO2	i	i	-8	-0.46	-13*	i	47%*	i	i
O=c1c2c3c(sc2nc(NCCO)n1Cc1ccco1)CCCCC3	i	i	-2	-0.14	i	i	nt	nt	nt
CC(C)(C)NCC(O)(c1ccc(Cl)cc1)c1ccc(Cl)cc1	i	i	-3	-3	i	i	nt	nt	nt
c1ccc(C[n+]2c(-c3ccccc3)csc2Nc2ccccc2)cc1	i	i	-4	-0.94	-8.7*	i	35%*	i	32%*
CS(=O)(=O)Nc1ccc(C2=NN(S(=O)(=O)c3ccc(F)cc3)C(c3ccco3)C2)cc1 (configuration not stated)	i	i	-13	-2	-10*	i	38%*	i	i
CCN(CC)CCNC(=O)COc1ccc(OC)cc1	i	i	-7	0.04	i	i	nt	nt	nt
Cc1cccc2c1N(C(=O)c1ccco1)C(C)(C)c1ssc(=S)c1-2	i	i	-7	0.05	i	i	nt	nt	nt
COc1ccccc1Cn1c(=S)[nH]c2cc(C(=O)NCCCN3CCOCC3)ccc2c1=O	i	i	-13	-1.8	i	i	nt	nt	nt
